Laboratory results: publication PMC9273405 (Burns & Trauma, 2022)

Assays:
[1] = test system: scald wounds in mice skin; test: Scald wound repair in mouse skin; assay type: in vivo; conditions: 50 nM; for re-epithelialization rate: scald wound
[2] = test system: full-thickness injury skin wounds in mice; test: Full-thickness injury skin wound healing in mice; assay type: in vivo, mouse
In short: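 Mice were anaesthetised with 1% pentobarbital sodium (0.1 ml/20 g) and given two round 8 × 8 mm dorsal skin wounds. Wounds were treated topically twice daily with 20 μl of vehicle, peptide (0.5, 5 or 50 nM) or EGF (50 nM). Residual wound area was measured from images as a percentage of initial area. New epidermis and granulation tissue thickness were measured from H&E sections on days 4 and 8. Six mice per group.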

B1: epidermal growth factor (protein, UniProt P01133 23-1207, looked up)
Pro-epidermal growth factor: PQHWSCPEGTLAGNGNSTCVGPAPFLIFSHGNSIFRIDTEGTNYEQLVVDAGVSVIMDFHYNEKRIYWVDLERQLLQRVFLNGSRQERVCNIEKNVSGMAINWINEEVIWSNQQEGIITVTDMKGNNSHILLSALKYPANVAVDPVERFIFWSSEVAGSLYRADLDGVGVKALLETSEKITAVSLDVLDKRLFWIQYNREGSNSLICSCDYDGGSVHISKHPTQHNLFAMSLFGDRIFYSTWKMKTIWIANKHTGKDMVRINLHSSFVPLGELKVVHPLAQPKAEDDTWEPEQKLCKLRKGNCSSTVCGQDLQSHLCMCAEGYALSRDRKYCEDVNECAFWNHGCTLGCKNTPGSYYCTCPVGFVLLPDGKRCHQLVSCPRNVSECSHDCVLTSEGPLCFCPEGSVLERDGKTCSGCSSPDNGGCSQLCVPLSPVSWECDCFPGYDLQLDEKSCAASGPQPFLLFANSQDIRHMHFDGTDYGTLLSQQMGMVYALDHDPVENKIYFAHTALKWIERANMDGSQRERLIEEGVDVPEGLAVDWIGRRFYWTDRGKSLIGRSDLNGKRSKIITKENISQPRGIAVHPMAKRLFWTDTGINPRIESSSLQGLGRLVIASSDLIWPSGITIDFLTDKLYWCDAKQSVIEMANLDGSKRRRLTQNDVGHPFAVAVFEDYVWFSDWAMPSVMRVNKRTGKDRVRLQGSMLKPSSLVVVHPLAKPGADPCLYQNGGCEHICKKRLGTAWCSCREGFMKASDGKTCLALDGHQLLAGGEVDLKNQVTPLDILSKTRVSEDNITESQHMLVAEIMVSDQDDCAPVGCSMYARCISEGEDATCQCLKGFAGDGKLCSDIDECEMGVPVCPPASSKCINTEGGYVCRCSEGYQGDGIHCLDIDECQLGEHSCGENASCTNTEGGYTCMCAGRLSEPGLICPDSTPPPHLREDDHHYSVRNSDSECPLSHDGYCLHDGVCMYIEALDKYACNCVVGYIGERCQYRDLKWWELRHAGHGQQQKVIVVAVCVVVLVMLLLLSLWGAHYYRTQKLLSKNPKNPYEESSRDVRSRRPADTEDGMSSCPQPWFVVIKEHQDLKNGGQPVAGEDGQAADGSMQPTSWRQEPQLCGMGTEQGCWIPVSSDKGSCPQVMERSFHMPSYGTQTLEGGVEKPHSLLSANPLWQQRALDPPHQMELTQ
modifications: Pro-epidermal growth factor
In the case of B1, the “regeneration rate of scald wounds” value ([1]; 20 μl topical, day 12 after operation, n = 6 (vehicle 40 ± 4%)) is reported as 78 ± 5%, the re-epithelialization rate ([1]; day 8, H&E staining, n = 6 (vehicle 15 ± 3%)) is reported as 38 ± 3% and the re-epithelialization rate ([1]; day 12, H&E staining, n = 6 (vehicle 42 ± 2%)) is reported as “almost complete re-epithelialization”. For the same molecule, the “skin wound healing rate” value ([2]; 50 nM, 20 μl topical twice a day, day 8 post-operation, n = 6 (vehicle 71 ± 3%)) was 87 ± 2%, the “thickness of new epidermis” value ([2]; day 4, H&E staining, n = 6 (vehicle 119 ± 7)) was 58 ± 2 μm and the “thickness of granulation tissue” value ([2]; day 4, H&E staining, n = 6 (vehicle 505 ± 46)) was 317 ± 82 μm. For the same molecule, the “thickness of new epidermis” value ([2]; day 8, H&E staining, n = 6 (vehicle 86 ± 7)) was 38 ± 10 μm and the “thickness of granulation tissue” value ([2]; day 8, H&E staining, n = 6 (vehicle 982 ± 8)) was 719 ± 54 μm.
